NLRP3 yeast inh – NALP3 inflammasome inhibitors in reconstituted yeast, primary screen, luminescence, uHTS; AID 2825, 2010; inhibition, % at 10 µM; Yeast reconstituted NLRP3/ASC/caspase-1, beta-gal luminescence, 24 h; 330,000 tested, 0.39% active;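 active = inhibition of 50% or more; inactive = inhibition below 50%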
PolyA inh – polyadenylation inhibitors in yeast reporter cells, primary screen, luminescence, S. cerevisiae; S. cerevisiae SKY197-pL101 polyadenylation reporter, beta-gal luminescence; efflux-impaired pdr1/pdr3 knockout yeast; score 100 = 6 SD above DMSO; activity score, % at 12 µM; AID 1875, 2009; 300,000 tested, 0.02% active;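 active = lowest replicate activity score at least 50, where 100 means six control SD above control mean; inconclusive = lowest score under 50 but half or more replicates reach 50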;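 also: yeast exposed to compound for 9 h at 30 °C; higher score means more reporter readthrough which indicates perturbed polyadenylation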
Pemphigus Ab inh – inhibitors of pemphigus antibody binding to DSG3, primary screen, biochemical, bead-based, flow cytometry, scFv-GFP; DSG3-coupled beads, scFv-anti-DSG3-GFP binding; hits give low values; 310,000 tested, 0.48% active; Desmoglein-3 (Homo sapiens), P32926; binding (percent of control), % at 10 µM;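 active = binding more than 3 SD below its plate's average and above zero; inconclusive = below that plate limit but binding exactly zero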;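 also: hits lower antibody fragment binding to DSG3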
Target sequence (P32926 whole entry, looked up, the tested form may be a part): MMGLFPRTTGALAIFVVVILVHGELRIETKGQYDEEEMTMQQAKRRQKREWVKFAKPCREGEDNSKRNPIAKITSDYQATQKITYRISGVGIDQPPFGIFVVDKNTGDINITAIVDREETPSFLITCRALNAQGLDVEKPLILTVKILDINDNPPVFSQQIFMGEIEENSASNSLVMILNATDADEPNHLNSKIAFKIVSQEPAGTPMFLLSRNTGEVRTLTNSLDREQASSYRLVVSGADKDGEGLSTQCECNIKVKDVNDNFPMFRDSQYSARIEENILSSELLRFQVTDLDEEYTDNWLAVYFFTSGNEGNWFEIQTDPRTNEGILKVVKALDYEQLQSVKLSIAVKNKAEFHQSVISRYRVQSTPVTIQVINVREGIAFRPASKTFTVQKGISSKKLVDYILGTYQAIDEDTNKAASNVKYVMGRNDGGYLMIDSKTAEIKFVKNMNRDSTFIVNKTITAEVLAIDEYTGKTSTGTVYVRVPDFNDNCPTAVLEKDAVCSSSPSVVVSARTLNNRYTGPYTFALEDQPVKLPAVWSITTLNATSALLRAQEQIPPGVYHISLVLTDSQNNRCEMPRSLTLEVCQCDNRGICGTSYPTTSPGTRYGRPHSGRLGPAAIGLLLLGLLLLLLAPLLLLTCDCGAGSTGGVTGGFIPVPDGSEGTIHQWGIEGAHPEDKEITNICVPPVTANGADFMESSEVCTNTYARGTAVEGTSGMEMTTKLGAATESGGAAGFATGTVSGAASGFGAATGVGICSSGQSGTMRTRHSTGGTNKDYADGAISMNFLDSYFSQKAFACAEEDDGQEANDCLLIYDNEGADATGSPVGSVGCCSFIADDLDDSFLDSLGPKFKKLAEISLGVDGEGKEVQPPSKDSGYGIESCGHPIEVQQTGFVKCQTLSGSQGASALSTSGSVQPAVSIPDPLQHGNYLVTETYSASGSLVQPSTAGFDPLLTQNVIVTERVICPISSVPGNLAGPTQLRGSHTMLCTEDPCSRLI
Arrestin-AP2 inh – inhibitors of beta-arrestin/AP2 binding, primary screen, biochemical, GPCR trafficking, flow cytometry; beta-arrestin 1 C-terminal peptide binding to AP2 beta2-adaptin appendage (human); FITC-arrestin peptide / GST-AP2 beads; AP2 beta2 appendage carries R879A mutation; inhibition, % at 10 µM; 340,000 tested, 0.31% active;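 active = inhibition above a set limit, near 3 SD of compounds lacking own fluorescence, cut at about 54% in these data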
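Material – AP2 appendage R879A on GSH beads · Buffer or medium – PBS with 0.05% Tween 20 and 0.1% BSA · Probe or stimulus – fluorescein-tagged arrestin peptide at 50 nM final · Incubation – compound with beads 12 min RT, then probe 1 h RT · Detection – high-throughput flow cytometry of beads, ex 488, em 535 nm · Evaluation – percent response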
ALR H2O2 inh – inhibitors of human ALR sulfhydryl oxidase, primary screen, biochemical, H2O2 detection, HRP-luminol luminescence, single point. FAD-linked sulfhydryl oxidase ALR (Homo sapiens), P55789. inhibition, % (concentration not given with the values). purified ALR, DTT oxidation. AID 485317, 2010. 290,000 tested, 3.8% active;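 active = mean replicate inhibition above about 79%, with every replicate also reaching it, limit read from the data; inconclusive = only one of the two criteria met; inactive = mean below limit and not every replicate reaching it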
NALP1 inh – NALP1 inflammasome inhibitors in reconstituted yeast, colorimetric, S. cerevisiae, triplicate retest | S. cerevisiae NALP1/ASC/caspase-1 growth, X-gal OD620, 72 h | inhibition, % at 10 µM | 280,000 tested, 0.61% active | AID 2071, 2009; in the data active = inhibition mostly above about 24%, no sharp cut-off; inactive = mostly below about 32%
A number is an active result; – = inactive; ? = inconclusive; · = no result given. The list is not random: actives were taken first. Their share in the collection is about 4.6%.

SMILES	NLRP3 yeast inh	PolyA inh	Pemphigus Ab inh	Arrestin-AP2 inh	ALR H2O2 inh	NALP1 inh
C[C@H](CO)N1C[C@H](C)[C@@H](CN(C)C(=O)NC2CCCCC2)Oc2ccc(NS(C)(=O)=O)cc2C1=O	–	·	–	–	–	·
CC(C)NC(=O)NC(=O)CSc1nnc(-c2c[nH]c3ccccc23)o1	–	–	·	–	–	–
CCOc1ccc(NC(=S)N(CCOC)C2CCN(C(C)C)CC2)cc1	–	–	–	–	–	–
O=C1C([N+](=O)[O-])=C(O)c2cccc3cccc1c23	·	–	·	·	–	–
CCOc1ccc(S(=O)(=O)NCc2ccccn2)cc1	–	–	–	–	–	42
CC(C)C(=O)N(c1ccc2oc(=O)sc2c1)S(=O)(=O)c1ccccc1	–	–	–	–	96	–
CCN(CC)c1ccc(NC(=O)c2cccnc2)c(C)c1	–	–	–	–	95.8	–
N=c1c2c(ncn1Cc1ccco1)Oc1c(ccc3ccccc13)C2c1ccccc1 (stereo not given)	–	–	–	–	–	63
CCOc1ccccc1NC(=S)NC(=O)C1CC1	–	–	·	–	–	26
CC(OC(=O)Cc1c(F)cccc1Cl)C(=O)NC1(C#N)CCCCC1 (stereo not given)	–	–	–	–	–	·
C=C(C)CNC(=S)N/N=C/c1ccc(N2CCOCC2)cc1	–	–	–	–	?	–
S=C(c1c[nH]c2ccc(Br)cc12)N1CCOCC1	–	–	–	–	99	–
CCC(=O)N1CCN=C1SCc1ccccc1Cl	–	–	–	–	99.7	–
CCOC(=O)c1ccc(N2C(=O)CC(Nc3ccc(O)cc3)C2=O)cc1 (stereo not given)	–	–	–	–	97.2	·
COc1ccc2c(c1OC)C(=O)OC2CC(=O)c1ccc(O)c(O)c1 (stereo not given)	–	–	–	–	99	–
CSc1nsc(SCC(=O)Nc2ccc3c(c2)OCCO3)n1	–	–	–	–	98	–
O=C1N=C(c2ccccc2)C(c2ccccc2)N1 (stereo not given)	–	–	–	–	99	–
COC(=O)C[C@@H]1C[C@H]2c3cc(NC(=O)Nc4ccccc4F)ccc3O[C@H]2[C@H](CO)O1	·	·	–	·	·	·
COc1cccc(NC(=O)N2CCN(c3cccc(C)c3)C(C)C2)c1 (stereo not given)	–	–	–	–	98.5	–
N#CCC(=O)Nc1ccc(C(=O)OCC(=O)N2CCCC2=O)cc1	–	–	–	–	99	·
CS(=O)(=O)c1ccc(Sc2nc3ccccc3s2)c([N+](=O)[O-])c1	–	–	–	–	–	–
O=C1c2ccsc2SCCN1Cc1cccc(F)c1	–	–	–	–	–	–
COc1cc(-c2nc3ccc(C)cn3c2Nc2ccc3c(c2)OCCO3)ccc1O	–	–	–	–	91	–
Cn1ccnc1SC(=O)N1c2ccccc2Sc2ccccc21	–	–	–	–	99	–
CCC(=O)/C=C1/Sc2ccc(OC)cc2N1CC	–	–	–	–	77	–
SMILES	NLRP3 yeast inh	PolyA inh	Pemphigus Ab inh	Arrestin-AP2 inh	ALR H2O2 inh	NALP1 inh
CCCN(C(=O)CSCc1ccc(C)cc1)c1c(N)n(Cc2ccccc2)c(=O)[nH]c1=O	·	·	–	·	·	·
COc1ccc(N2CCN(C(=O)CCC(=O)N3CC(C)Oc4ccccc43)CC2)cc1 (stereo not given)	–	–	–	–	78	–
O=C(CCc1ccccc1)Nc1ccccc1	–	–	–	–	–	–
CCN(CC)c1ccc(NC(=O)CNCc2ccccc2Cl)c(C)c1	–	–	–	–	98.9	–
O=C(Cn1c(=O)oc2cc(S(=O)(=O)N3CCCCC3)ccc21)N1CCc2ccccc21	–	–	–	–	·	–
COc1ccc(CNC(=O)c2cccc3c2C(=O)N(CC2CCCO2)C3)cc1 (stereo not given)	–	–	–	–	88.2	–
C=CCc1c(O)nc(SCC(=O)c2ccccc2)[nH]c1=O	–	–	–	–	99	–
O=C(CN1CCCc2ccccc21)NC(=O)NCc1ccccc1	–	–	–	–	–	·
COc1ccc(NC2CCCN(C(=O)COc3ccc(C(C)=O)cc3)C2)cc1 (stereo not given)	·	·	–	·	·	·
CCn1c(SCC(=O)Nc2ccccc2OC)nc(O)cc1=O	–	–	·	–	97.6	·
c1ccc(CCCNCCCn2cnc3c(OCc4ccccc4)ncnc32)cc1	·	·	–	–	·	·
CCc1ccc(-c2nc(CS(=O)CC(=O)NCCCN3CCC(C)CC3)c(C)o2)cc1 (stereo not given)	–	–	–	–	98	–
O=C(O[C@@H]1OC2COC(=O)c3cc(O)c(O)c(O)c3-c3c(cc(O)c(O)c3O)C(=O)O[C@@H]([C@H]1O)[C@@H]2O)c1cc(O)c(O)c(O)c1	·	?	–	–	99.4	–
COc1ccc(NC(=O)c2ccncc2)cc1S(=O)(=O)N1CCCCC1	·	·	–	·	·	·
CC1(C)CC(=O)C(C(C2=C(O)CC(C)(C)CC2=O)c2ccc(O)c([N+](=O)[O-])c2)=C(O)C1	–	–	–	–	97	–
S=c1[nH]nc(-c2cccnc2)n1/N=C/c1ccccc1	–	–	–	–	·	–
c1ccc2c(c1)Nc1cc3ccccc3cc1S2	–	–	·	–	–	–
Cc1nc(C(=O)N2CCCC(N3CCN(c4ccc(F)cc4)CC3)C2)cs1 (stereo not given)	·	·	–	·	·	·
Cc1sc2ncnc(NCC(C)(C)N3CCOCC3)c2c1C	–	–	–	–	–	–
COC(OC)c1nc(SCC(=O)Nc2cccc(Cl)c2)ncc1C(=O)O	–	–	·	–	99	–
O=C(c1cc2ccccn2n1)N1CCN(Cc2ccccc2)CC1	–	–	–	–	–	33.7
Cc1ccc(O)c(NC(=O)CSc2ccc(Cl)cc2)c1	–	–	3.0	–	–	–
CCn1c(CNc2ccc(F)cc2)nnc1SCCN1CCCCC1	–	–	·	–	97.6	–
